Type in all cases: in vivo, Mus musculus
In data set [1] the test system is hypothalamus and hindbrain. Particulars: 2-DG 250 mg/kg i.p. after 5 h food deprivation; Fig 3B. The method in brief: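 Mice food-deprived 5 h, then given 2-DG (250 mg/kg i.p.). […] Brains were dissected, dehydrated through a tetrahydrofuran series, cleared in dibenzylether and imaged by whole-brain light-sheet microscopy. Signal was autofluorescence-unmixed, and the volume of signal dispersion was quantified. Blood glucose was tracked; mean ± SEM.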

The test system of data set [2] is arcuate nucleus of control and Tanycyte^ΔVegfa mice. The note with it: 2-DG 250 mg/kg with Ex-4_Cy3 120 nmol/kg; data not shown.
The subject of data set [3] is hypothalamus (ME/ARC) and other CVOs. Particulars: 120 nmol/kg i.p., 15 min before sacrifice; 2D planes from LSFM; Fig 2A.
Data set [4] in a line: Glycemic change. Particulars: single i.p. insulin injection, mean ± SEM.
Data set [5] concerns control and Tanycyte^ΔVegfa mice. The experiment in a line: Metabolic efficiency. The note with it: chow, daily i.p. insulin 20 nmol/kg, Fig 5F,G.

As to `O=CC[C@@H](O)[C@H](O)[C@H](O)CO` [2-DG, 2-deoxyglucose], the “blood glucose (counter-regulatory response)” value in data set [1] is listed as “increased”.

For “Ex-4_Cy3: fluorescent Exendin-4 labeled with Cy3, Novo Nordisk”, the “total fluorescence intensity, control vs Tanycyte ΔVegfa” value in data set [2] is on record as “comparable between groups”.

As for “Ex-4_VT^750: fluorescent labeled Exendin4 (VT750), Novo Nordisk”, the “brain regions with Ex-4_VT750 signal after systemic administration” value in data set [3] was “detected in the ME/ARC, OLVT, AP, SFO, and choroid plexus”.

Take “insulin: Insulin (Novorupid, Flex pen, 8-9670-79-202-2), Novo Nordisk”: the “glycemic change (vehicle/insulin), Tanycyte ΔVegfa” value in data set [4] (Tanycyte^ΔVegfa mice) is 52% ± 2.08%. Moreover, the “glycemic change (vehicle/insulin), controls” value in data set [4] (control mice) is recorded as 62% ± 5.7%. In addition, the “change in fat oxidation in response to insulin, Tanycyte ΔVegfa mice” value in data set [5] is “comparable with vehicle”.

Source of the values: PMC9715912 (Cell Reports, 2022).
